{"data": "Assay results pooled from the literature", "target": "Serine/threonine-protein kinase PLK2 (PLK2, Homo sapiens, UniProt Q9NYY3)", "note": "Compare with care: the assays were run in different laboratories."}
{"SMILES": "O=C(NCCCN1CCOCC1)c1ccc(Nc2nccc(-c3cc4ccccc4s3)n2)cc1", "read-out": "binding", "method": "competition with immobilised ligand", "concentration": "1 µM", "remaining binding [%]": 44}
{"SMILES": "Cc1cnn2ncc(-c3ccnc(N(C)C)n3)c2c1", "read-out": "binding", "concentration": "1 µM", "remaining binding [%]": 94}
{"SMILES": "N#Cc1ccc(Nc2ccc3[nH]c(=O)[nH]c3c2)c(Cl)c1", "read-out": "cell-free assay", "method": "competition with immobilised ligand", "concentration": "1 µM", "remaining binding [%]": 86}
{"SMILES": "CNC(=O)[C@@H]1CC[C@@H](n2c(-c3ccc4cnccc4c3)nc3ccc(C(=O)NCc4cccc(C(N)=O)c4)cc32)C1", "read-out": "binding", "method": "competition with immobilised ligand", "concentration": "1 µM", "remaining binding [%]": 96}
{"SMILES": "F[C@@H]1CCN(c2nccc(-c3cnn4ncccc34)n2)C1", "read-out": "binding", "concentration": "1 µM", "remaining binding [%]": 100}
{"SMILES": "Cc1cnc(Nc2ccc(C(=O)N3CCC(N4CCCC4)CC3)cc2)nc1-c1cc2ccccc2s1", "read-out": "binding", "method": "competition with immobilised ligand", "concentration": "1 µM", "remaining binding [%]": 52}
{"SMILES": "C[C@H]1CCN(c2nccc(-c3cnn4ncccc34)n2)C1", "read-out": "binding", "concentration": "1 µM", "remaining binding [%]": 91}
{"SMILES": "CCS(=O)(=O)c1cc2cc(C[C@@](O)(CC(C)(C)c3ccc(F)cc3C(N)=O)C(F)(F)F)[nH]c2cn1", "read-out": "cell-free assay", "method": "competition with immobilised ligand", "concentration": "1 µM", "remaining binding [%]": 100}
{"SMILES": "CCN1CCN(Cc2ccc(C(=O)Nc3ccc(C)c(Oc4ccc5c(c4)CC(=O)N5)c3)cc2C(F)(F)F)CC1", "read-out": "binding", "method": "competition with immobilised ligand", "concentration": "1 µM", "remaining binding [%]": 66}
{"SMILES": "Nc1ncc2c(n1)-c1c([nH]c3ccc(C#CC4CC4)cc13)CCCC2", "read-out": "binding", "method": "competition with immobilised ligand", "concentration": "1 µM", "remaining binding [%]": 91}
{"SMILES": "C[C@@H]1CN(c2cc(-c3n[nH]c4ccc(OC5(C)CC5)cc34)ncn2)C[C@H](C)O1", "read-out": "cell-free assay", "method": "competition with immobilised ligand", "concentration": "0.1 µM", "remaining binding [%]": 76}
{"SMILES": "CC1CCCN1c1nccc(-c2cnn3ncccc23)n1 (centres unmarked)", "read-out": "binding", "concentration": "1 µM", "remaining binding [%]": 100}
{"SMILES": "CNC(=O)Nc1ccc2c(c1)CC[C@@]21OC(=O)N(CC(=O)N(Cc2ccc(F)cc2)[C@@H](C)C(F)(F)F)C1=O", "read-out": "cell-free assay", "method": "competition with immobilised ligand", "concentration": "1 µM", "remaining binding [%]": 91}
{"SMILES": "O=C(NCC1CCOCC1)c1n[nH]cc1NC(=O)c1c(F)cccc1F", "read-out": "binding", "method": "competition with immobilised ligand", "concentration": "1 µM", "remaining binding [%]": 96}
{"SMILES": "CS(=O)(=O)NCC[C@H](NC(=O)c1cncc2c1cnn2-c1ccc(F)cc1)c1ccnc(S(C)(=O)=O)c1", "read-out": "cell-free assay", "method": "competition with immobilised ligand", "concentration": "1 µM", "remaining binding [%]": 100}
{"SMILES": "COc1ccnn2ncc(-c3ccnc(N(C)C)n3)c12", "read-out": "binding", "concentration": "1 µM", "remaining binding [%]": 93}
{"SMILES": "CN(C)CC#Cc1ccc(OCCCc2sc(N3CCc4cccc(C(=O)Nc5nc6ccccc6s5)c4C3)nc2C(=O)O)c(F)c1", "read-out": "cell-free assay", "method": "competition with immobilised ligand", "concentration": "1 µM", "remaining binding [%]": 94}
{"SMILES": "O=C(c1ccc(Nc2nccc(-c3cc4ccccc4s3)n2)cc1)N1CCC(N2CCCC2)CC1", "read-out": "binding", "method": "competition with immobilised ligand", "concentration": "1 µM", "remaining binding [%]": 96}
{"SMILES": "CN(C)c1ncc(F)c(-c2cnn3ncccc23)n1", "read-out": "binding", "concentration": "1 µM", "remaining binding [%]": 78}
{"SMILES": "COc1cnc(Nc2cccc(S(N)(=O)=O)c2)nc1N1CCN(c2ccccc2)CC1", "read-out": "binding", "method": "competition with immobilised ligand", "concentration": "1 µM", "remaining binding [%]": 94}
